Common to all, as to type: functional
Experiment [1] relates to Mycobacterium kansasii. The experiment is described as follows: Antimycobacterial activity against Mycobacterium kansasii 6509/96 after 21 days. Conditions: 6509/96, 504 h. In a few lines:
(§1)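 Šula's semisynthetic medium micromethod at 37 °C, read after 7, 14 and 21 days. The 1.0 McFarland suspension was diluted 10^-4. MIC determined. 6509/96 is a clinical isolate.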

Experiment [2] has as its system Mycobacterium avium. In words: Antimycobacterial activity against Mycobacterium avium 330/80 after 21 days. Conditions: 330/80, 504 h.
For experiment [3], the system named is Mycobacterium kansasii. The experiment is described as follows: Antimycobacterial activity against Mycobacterium kansasii 235/80 after 21 days. Conditions: 235/80, 504 h. In outline:
as §1

Experiment [4] concerns Mycobacterium tuberculosis. The experiment is described as follows: Antimycobacterial activity against Mycobacterium tuberculosis H37Rv 331/88 after 14 days. The following applies: H37Rv 331/88, 336 h.
For experiment [5], the system named is Mycobacterium kansasii. The experiment is described as follows: Antimycobacterial activity against Mycobacterium kansasii 6509/96 after 14 days. The following applies: 6509/96, 336 h. In outline: as §1
Experiment [6] concerns Mycobacterium kansasii. In words: Antimycobacterial activity against Mycobacterium kansasii 235/80 after 7 days. The following applies: 235/80, 168 h. In outline: as §1
Experiment [7] deals with Mycobacterium kansasii. In words: Antimycobacterial activity against Mycobacterium kansasii 235/80 after 14 days. The following applies: 235/80, 336 h. In a few lines:
as §1

Experiment [8] has as its system Mycobacterium tuberculosis. In words: Antimycobacterial activity against Mycobacterium tuberculosis H37Rv 331/88 after 21 days. Conditions: H37Rv 331/88, 504 h.
For experiment [9], the system named is Mycobacterium avium. In words: Antimycobacterial activity against Mycobacterium avium 330/80 after 14 days. Conditions: 330/80, 336 h.
Experiment [10] deals with Mycobacterium kansasii. The experiment is described as follows: Antimycobacterial activity against Mycobacterium kansasii 6509/96 after 7 days. Conditions: 6509/96, 168 h. In a few lines: as §1

The values that follow come from ChEMBL document CHEMBL3627671, “Novel derivatives of nitro-substituted salicylic acids: Synthesis, antimicrobial activity and cytotoxicity” (Bioorg Med Chem, 2015).

Values after ≈ are worked out from the molar mass of the structure shown.

By MIC is commonly meant the lowest concentration that inhibits growth of the organism. A lower MIC goes with a more susceptible organism. Turning to `O=C(Nc1cccc(I)c1)c1cccc([N+](=O)[O-])c1O`, the minimal inhibitory concentration (MIC) in [1] worked out at 125 µM (≈ 48 µg/mL); in [2] it was 500 µM (≈ 192 µg/mL); in experiment [3], 125 µM (≈ 48 µg/mL); in [4] it was 62.5 µM (≈ 24 µg/mL); in experiment [5], 125 µM (≈ 48 µg/mL); in experiment [6], 62.5 µM (≈ 24 µg/mL). The MIC amounted to 125 µM (≈ 48 µg/mL) in experiment [7], 62.5 µM (≈ 24 µg/mL) in [8], 500 µM (≈ 192 µg/mL) in experiment [9] and 125 µM (≈ 48 µg/mL) in experiment [10].
`O=C(Nc1cccc(Br)c1)c1cccc([N+](=O)[O-])c1O`: the MIC was 125 µM (≈ 42.1 µg/mL) in experiment [1]; 250 µM (≈ 84.3 µg/mL) in experiment [2]; 125 µM (≈ 42.1 µg/mL) in experiment [3]; 62.5 µM (≈ 21.1 µg/mL) in [4]; 125 µM (≈ 42.1 µg/mL) in [5]; 62.5 µM (≈ 21.1 µg/mL) in [6]. In addition, the MIC in experiment [7] was 125 µM (≈ 42.1 µg/mL); in experiment [8] it was 62.5 µM (≈ 21.1 µg/mL); in [9] it was 250 µM (≈ 84.3 µg/mL); in experiment [10] it was 125 µM (≈ 42.1 µg/mL).
Turning to `O=C(Nc1cccc(Cl)c1)c1cccc([N+](=O)[O-])c1O`, the MIC in experiment [1] is 125 µM (≈ 36.6 µg/mL); in experiment [2], 500 µM (≈ 146 µg/mL); in [3], 250 µM (≈ 73.2 µg/mL); in experiment [4], 62.5 µM (≈ 18.3 µg/mL); in experiment [5], 125 µM (≈ 36.6 µg/mL); in experiment [6], 62.5 µM (≈ 18.3 µg/mL). Moreover, the MIC in experiment [7] worked out at 125 µM (≈ 36.6 µg/mL); in [8], 62.5 µM (≈ 18.3 µg/mL); in experiment [9], 500 µM (≈ 146 µg/mL); in [10], 125 µM (≈ 36.6 µg/mL).
Turning to `O=C(Nc1cccc(F)c1)c1cccc([N+](=O)[O-])c1O`, the MIC in experiment [1] stood at 250 µM (≈ 69.1 µg/mL); in experiment [2] it was 500 µM (≈ 138 µg/mL); in experiment [3], 250 µM (≈ 69.1 µg/mL); in [4], 62.5 µM (≈ 17.3 µg/mL); in experiment [5] it was 250 µM (≈ 69.1 µg/mL); in experiment [6], 62.5 µM (≈ 17.3 µg/mL). Also, the MIC came out at 125 µM (≈ 34.5 µg/mL) in [7], 62.5 µM (≈ 17.3 µg/mL) in experiment [8], 500 µM (≈ 138 µg/mL) in [9] and 125 µM (≈ 34.5 µg/mL) in [10].
On to `O=C(Nc1ccc([N+](=O)[O-])c(C(F)(F)F)c1)c1cccc([N+](=O)[O-])c1O`, for which the minimum inhibitory concentration (MIC) was 62.5 µM (≈ 23.2 µg/mL) in experiment [1]; 500 µM (≈ 186 µg/mL) in experiment [2]; 125 µM (≈ 46.4 µg/mL) in experiment [3]; 16 µM (≈ 5.94 µg/mL) in experiment [4]; 62.5 µM (≈ 23.2 µg/mL) in experiment [5]; 32 µM (≈ 11.9 µg/mL) in experiment [6]. For the same molecule, the minimum inhibitory concentration (MIC) in experiment [7] came out at 62.5 µM (≈ 23.2 µg/mL); in [8] it was 16 µM (≈ 5.94 µg/mL); in [9], 250 µM (≈ 92.8 µg/mL); in [10], 32 µM (≈ 11.9 µg/mL).
